ChEMBL document CHEMBL4196106, “From Naproxen Repurposing to Naproxen Analogues and Their Antiviral Activity against Influenza A Virus” (J Med Chem, 2018)
Active and inactive are the calls of the source. The calls are words filed in the database; no cut-off is given here.

Key:
Influenza A virus [1] = test: Antiviral activity against Influenza A virus (A/Puerto Rico/8/1934(H1N1)) infected in C57BL/6J mouse assessed as recovery of weight loss at 8 mg/mouse/day, ip qd […] starting at 5 to 10 mins post infection measured up to day 12; type: functional, organism-based
[2] = Selectivity index, ratio of CC50 for MDCK cells to IC50 for pandemic Influenza A virus (A/Netherlands/602/09(H1N1)) infected in MDCK cells at MOI of 10^-3 after 18 hrs; type: toxicity, cell-based; details: dog, read-out: Ratio CC50/IC50
Influenza A virus [3] = test: Antiviral activity against Influenza A virus (A/Udorn/1972 (H3N2)) infected in MDCK cells at MOI of 0.2 assessed as decrease in viral load after 18 hrs by immunofluorescence analysis; type: functional, organism-based
Influenza A virus [4] = test: Antiviral activity against Influenza A virus (A/Puerto Rico/8/1934(H1N1)) infected in C57BL/6J mouse assessed as recovery of weight loss at 8 mg/mouse/day, ip qd treated up to day 2 starting at 5 to 10 mins post infection measured up to day 12 relative to control; type: functional
Outline: (§1)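 Intranasal A/PR/8/34 challenge at 500 PFU in female C57BL/6J mice, 5–6 weeks old, under ketamine/xylazine. Dosing was i.p. once daily on days 0, 1 and 2, starting 5–10 min post-inoculation; 1 mg/mouse is 50 mg/kg and 8 mg/mouse is 400 mg/kg. There were 10 mice per group, with saline vehicle. Survival and body weight were scored daily, with 20% weight loss as the mortality endpoint.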

A549 = test: Downregulation of COX2 level in human A549 cells infected with Influenza A virus at MOI of 2 at 100 uM after 18 hrs in presence of gamma-ATP by immunofluorescence analysis; type: cell-based; details: a549, 18 h
Outline: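 A549 cells were pretreated with compound for 30 min, then either infected with IAV at MOI 2 for 18 h or activated with 100 µM γ-ATP for 1 h with or without compound. Cells were fixed in 3% PFA and permeabilised with 0.1% triton. COX2 was immunostained overnight with a primary antibody and detected with an Alexa 647 secondary.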

Influenza A virus [5] = test: Inhibition of Influenza A virus nucleoprotein/polymerase acidic protein (1 to 27 residues) complex formation at 100 nM by surface plasmon resonance analysis
Outline: (§2)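 Biotinylated PA(1-27) was captured on the chip at about 1500 RU, with a scrambled peptide on the same chip at similar RU. NP (12–2500 nM), alone or as NP-DNA complex, was injected with or without compound up to 50 µM. Running buffer was 20 mM Tris-HCl pH 7.4, 300 mM NaCl, 0.005% P20, at 25 °C and 30 µl/min. Regeneration used guanidinium chloride then 10 mM NaOH.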

Influenza A virus [6] = test: Antiviral activity against Influenza A virus (A/Udorn/1972 (H3N2)) infected in MDCK cells at MOI of 2 assessed as decrease in viral load after 18 hrs by immunofluorescence analysis; type: functional, organism-based
Outline: (§3)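 MDCK or A549 cells, 0.32 x 10^6 per well, were held 24 h serum-free to 80% confluence and then infected at MOI 2. Compound (0.1–500 µM) or vehicle was added right after virus adsorption. At 18 h, viral NP was read by immunofluorescence and corrected for cell number by DAPI. Runs were in triplicate, repeated at least twice, and IC50 came from a dose-response fit.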

Influenza A virus [7] = test: Antiviral activity against Influenza A virus (A/Udorn/1972 (H3N2)) infected in human A549 cells assessed as decrease in viral load after 18 hrs by immunofluorescence analysis; type: functional, organism-based; details: A549, 18 h; outline: as §3
Influenza A virus [8] = test: Antiviral activity against Influenza A virus (A/Puerto Rico/8/1934(H1N1)) infected in C57BL/6J mouse assessed as survival at 1 to 8 mg/mouse/day, ip qd treated up to day 2 starting at 5 to 10 mins post infection measured at day 12 relative to control; type: functional; outline: as §1
MDCK = test: Inhibition of nucleoprotein/polymerase acidic protein (1 to 27 residues) interaction in Influenza A virus (A/WSN/1933 (H1N1)) infected in MDCK cells by Western blot analysis; type: cell-based
Outline: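 MDCK cells were infected with A/WSN/33 at MOI 2 for 18 h and lysed in PBS with protease inhibitors and 0.5% NP40 by freezing; nucleic acids were not digested. Streptavidin beads loaded with 250 µM biotinylated PA(1-27) were incubated with the lysate 18 h at 4 °C, with or without compound. Bound NP was detected by anti-NP monoclonal western blot.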

[9] = Selectivity index, ratio of CC50 for MDCK cells to IC50 for Influenza A virus (A/WSN/1933(H1N1)) infected in MDCK cells at MOI of 2 after 18 hrs; type: toxicity, cell-based; details: dog, read-out: Ratio CC50/IC50
[10] = target: PA/PB1 (Influenza A virus (A/Puerto Rico/8/1934(H1N1)), UniProt P03431+P03433); test: Binding affinity to biotin labelled Influenza A virus polymerase acidic protein (1 to 27 residues) by surface plasmon resonance analysis; type: protein assay; outline: as §2
Influenza A virus [11] = test: (§4) Inhibition of Influenza A virus nucleoprotein/polymerase acidic protein (1 to 27 residues) complex formation in presence of DNA by surface plasmon resonance analysis; outline: as §2
[12] = as §4; outline: as §2
Influenza A virus [13] = test: Antiviral activity against Influenza A virus (A/Puerto Rico/8/1934(H1N1)) infected in C57BL/6J mouse assessed as decrease in viral load in bronchoalveolar lavage at 8 mg/mouse/day, ip qd treated up to day 2 starting at 5 to 10 mins post infection relative to control; type: functional
Outline: (§5)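 Female C57BL/6J mice, 5–6 weeks old, were anaesthetised with ketamine/xylazine (43/5 mg/kg) and inoculated intranasally with A/PR/8/34 at 500 PFU. Treatment was i.p. once daily on days 0, 1 and 2, starting 5–10 min after inoculation; 1 mg/mouse is 50 mg/kg and 8 mg/mouse is 400 mg/kg. BAL infectious titre was measured by plaque assay against saline-treated mice.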

[14] = Selectivity index, ratio of CC50 for human A549 cells to IC50 for Influenza A virus (A/Udorn/1972 (H3N2)) after 18 hrs; type: toxicity; details: read-out: Ratio CC50/IC50
[15] = Selectivity index, ratio of CC50 for MDCK cells to IC50 for Influenza A virus (A/WSN/1933(H1N1)) infected in MDCK cells at MOI of 10^-3 after 48 hrs; type: toxicity, cell-based; details: dog, read-out: Ratio CC50/IC50
Influenza A virus [16] = test: Antiviral activity against Influenza A virus (A/Puerto Rico/8/1934(H1N1)) infected in ip dosed C57BL/6J mouse assessed as increase in mouse survival administered once daily treated up to day 2 starting at 5 to 10 mins post infection; type: functional, organism-based; outline: as §1
Influenza A virus [17] = test: Antiviral activity against Influenza A virus (A/Udorn/1972 (H3N2)) infected in MDCK cells at MOI of 10^-3 assessed as decrease in viral load after 18 hrs by crystal violet staining-based plaque assay; type: functional, organism-based
Influenza A virus [18] = test: Antiviral activity against Influenza A virus (A/WSN/1933(H1N1)) infected in MDCK cells at MOI of 2 assessed as decrease in viral load after 18 hrs by immunofluorescence analysis; type: functional, organism-based; outline: as §3
Influenza A virus [19] = test: Antiviral activity against Influenza A virus (A/Puerto Rico/8/1934(H1N1)) infected in C57BL/6J mouse assessed as decrease in viral load in bronchoalveolar lavage at 1 mg/mouse/day, ip qd treated up to day 2 starting at 5 to 10 mins post infection relative to control; type: functional; outline: as §5
[20] = Safety index, ratio of compound CC50 to naproxen CC50 for MDCK cells by MTT assay; type: ADME, cell-based, Canis lupus familiaris; details: dog
Influenza A virus [21] = test: Antiviral activity against Influenza A virus (A/Puerto Rico/8/1934(H1N1)) infected in C57BL/6J mouse assessed as increase in mouse survival at 8 mg/mouse/day, ip qd treated up to day 2 starting at 5 to 10 mins post infection measured at day 12; type: functional, organism-based; outline: as §1
Influenza A virus [22] = test: Antiviral activity against pandemic Influenza A virus (A/Netherlands/602/09(H1N1)) infected in MDCK cells at MOI of 10^-3 assessed as decrease in viral load after 18 hrs by immunofluorescence analysis; type: functional, organism-based
Influenza A virus [23] = test: Antiviral activity against Influenza A virus (A/Puerto Rico/8/1934(H1N1)) infected in C57BL/6J mouse assessed as recovery of weight loss at 1 mg/mouse/day, ip qd treated up to day 2 starting at 5 to 10 mins post infection measured up to day 12 relative to control; type: functional; outline: as §1
[24] = Binding affinity to Influenza A virus nucleoprotein by surface plasmon resonance analysis
Influenza A virus [25] = test: Stabilization of Influenza A virus nucleoprotein assessed as melting temperature at 5 to 15 uM measured for 10 mins
Influenza A virus [26] = test: Antiviral activity against Influenza A virus (A/WSN/1933(H1N1)) infected in MDCK cells at MOI of 10^-3 assessed as decrease in viral load after 48 hrs by crystal violet staining-based plaque assay; type: functional, organism-based
Outline: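 Serum-starved MDCK cells, 0.32 x 10^6 per well, were infected with A/WSN/33 at MOI 10^-3 (multi-cycle). Compound (0.1–500 µM) or vehicle was added immediately after adsorption. After 48 h, titres in clarified supernatant were read by plaque assay with crystal violet. Runs were in triplicate, repeated at least twice, and IC50 came from a dose-response fit.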

Influenza A virus [27] = test: Potency index, ratio of naproxen IC50 to compound IC50 for Influenza A virus (A/WSN/1933(H1N1)) infected in MDCK cells at MOI of 2 after 18 hrs by immunofluorescence analysis; type: functional
[28] = Selectivity index, ratio of CC50 for MDCK cells to IC50 for Influenza A virus (A/Udorn/1972 (H3N2)) infected in MDCK cells at MOI of 2 after 18 hrs; type: toxicity, cell-based; details: dog, read-out: Ratio CC50/IC50
[29] = Cytotoxicity against MDCK cells assessed as reduction in cell viability after 24 to 72 hrs by MTT assay; details: dog
Influenza A virus [30] = details: 50 uM
[31] = Cytotoxicity against human A549 cells assessed as reduction in cell viability after 48 hrs by MTT assay; type: cell-based
Outline: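 Cells were seeded at 3.2 x 10^5 per well and kept 1 day at 37 °C in MEM without serum. Serial compound dilutions were added and cells incubated a further 48 h. The MTT read-out was absorbance at 550 nm minus 650 nm, and CC50 was taken from a dose-response fit.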

[32] = Cytotoxicity against MDCK cells assessed as reduction in cell viability after 48 hrs by trypan blue staining based method; parameters: species or system Canis lupus familiaris; details: dog
Outline: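 MDCK cells, 3.2 x 10^5 per well, were grown 24 h and then exposed to serial compound dilutions under the same conditions as the MTT test. At 48 h, cells were washed, trypsinised and stained with Trypan blue, and viable and dead cells were counted by phase-contrast microscopy.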

Influenza A virus [33] = test: microbe, parasite or virus in culture; details: MDCK, 18 h

Row | SMILES | selectivity ratio at 18 h [2] | inhibition (Influenza A virus [5]) | IC50 (Influenza A virus [7]) | inhibition (active/not active) (MDCK) | selectivity ratio at 18 h [9] | selectivity ratio at 18 h [14] | selectivity ratio at 48 h [15] | IC50 (Influenza A virus [18]) | fold change (FC) (Influenza A virus [19]) | selectivity ratio [20] | IC50 (Influenza A virus [22]) | Activity (Influenza A virus [23]) | Ki [24] | Tm (Influenza A virus [25]) | IC50 (Influenza A virus [26]) | selectivity ratio at 18 h [28] | CC50 at 48 h [32] | other results
1 | COc1ccc2cc(-c3c(C(=O)[O-])cccc3C(=O)[O-])ccc2c1.[Na+].[Na+] | 7220 | Active | 25 µM | Active | 684 | 520 | 4480 to 5200 | 19 µM | 6 | 10 | 1.8 µM | >=95% | 0.097 µM | 46 °C | 2.9 µM | 650 |  | Activity (Influenza A virus [1]): Active; IC50 (Influenza A virus [3]): 7 µM; Activity (Influenza A virus [4]): 5%; Activity (A549): Non-Toxic; IC50 (Influenza A virus [6]): 20 µM; Survival (Influenza A virus [8]): 70%; Ki [10]: 30 µM; inhibition (Influenza A virus [11]): Dose-dependent effect; IC50 [12]: 0.03 µM; fold change (FC) (Influenza A virus [13]): 120; Activity (Influenza A virus [16]): Dose-dependent effect; IC50 (Influenza A virus [17]): 2 µM; Activity (Influenza A virus [21]): Active; Ratio IC50 (Influenza A virus [27]): 5
2 | COc1ccc2cc([C@H](C)C(=O)O)ccc2c1 [NAPROXEN] |  | inactive | 112 µM | inactive | 14 | 12.5 | 87 | 100 µM | 2 |  |  | 85% | 0.25 µM | 41 °C | 16 µM | 12 | 1000 µM | CC50 [29]: 1400 µM; inhibition (Influenza A virus [30]): inactive; CC50 at 48 h [31]: 1400 µM; IC50 (Influenza A virus [33]): 120 µM
3 | COc1ccc2cc(-c3c(C(=O)O)cc(Oc4ccc(N)cc4)cc3C(=O)O)ccc2c1 | 619 |  |  | Active |  |  |  |  |  | 10 | 21 µM |  |  | 38 to 47 °C |  |  | ≥ 10000 µM | 
